Entries after “also recorded” stand apart in the source; their conditions may differ. Like-named read-outs stand apart in the source and are kept apart here. Marks after values point to notes of the source that are not given here.
Legend:
[1] = cited from earlier work
P-glycoprotein = details: verapamil (P-glycoprotein inhibitor); cited from earlier work
[2] = assay type: in vivo, human (Japanese subjects); details: for CL/F: single oral 150 mg, mean (SD)
Outline: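 Open-label parallel-group study with planned 8 per group: normal, Child-Pugh A (5–6 points) or B (7–9 points). Subjects took one 150 mg tablet with 150 mL water after an overnight fast. Blood was drawn predose, at 15 min, every 30 min to 2 h, then at 3–72 h. Plasma parent was measured by validated LC-MS/MS (LLOQ 0.25 ng/mL, linear 0.25–500 ng/mL). GMR and 90% CI came from a mixed model with hepatic group as a fixed effect.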

[3] = system: organic anion transporting polypeptide 1B1; details: peficitinib with rosuvastatin; cited from earlier work
Safety assessment = assay type: in vivo, human (Japanese subjects); details: for tolerability: non-RA subjects with normal, mild or moderate hepatic impairment, single oral dose
Outline: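 The safety set was every subject dosed with one 150 mg tablet after an overnight fast, assessed throughout the study. TEAEs were events that started or worsened after dosing, coded with Japanese MedDRA J16.0. Assessments also covered vital signs, ECG, hematology, biochemistry, urinalysis and liver tests: ALP, ALT, γ-GTP, total bilirubin and AST.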

rheumatoid arthritis = details: daily doses of 100 mg and 150 mg; cited from earlier work

NC(=O)c1cnc2[nH]ccc2c1N[C@@H]1[C@@H]2CC3C[C@H]1C[C@@](O)(C3)C2 [Peficitinib]
dose proportionality ([1]; multiple doses from 30 mg twice daily to 100 mg twice daily): Dose proportionality was shown | plasma levels reached steady state ([1]; multiple dosing, healthy subjects): ≤ 3 days | dose proportionality ([1]; single dose from 3 to 300 mg): Dose proportionality was shown | exposure in combination with verapamil (P-glycoprotein): increased exposure | GMR Impaired/Normal (90% CI), Cmax ([2]; mild hepatic impairment vs normal hepatic function): 1.04 (0.71, 1.53) % | GMR Impaired/Normal (90% CI), Cmax ([2]; mild hepatic impairment vs normal hepatic function, listed as peficitinib): 1.04 (90% CI: 0.71, 1.53) | increase in geometric mean Cmax ([2]; moderate hepatic impairment versus normal hepatic function): 82% | GMR Impaired/Normal (90% CI), Cmax ([2]; moderate hepatic impairment vs normal hepatic function): 1.82 (1.24, 2.69) % | GMR Impaired/Normal (90% CI), Cmax ([2]; moderate hepatic impairment vs normal hepatic function, listed as peficitinib): 1.82 (90% CI: 1.24, 2.69) | exposure ([2]; moderately impaired vs normal hepatic function, in words): higher exposure | CL/F ([2]; mild hepatic impairment): 121.3 (54.89) L/h | CL/F ([2]; moderate hepatic impairment): 74.51 (32.28) L/h | CL/F ([2]; normal hepatic function): 134.9 (25.77) L/h | changes in the PK profile during coadministration [3]: did not demonstrate any clinically significant changes | changes from baseline in vital signs, ECG, or clinical laboratory parameters (Safety assessment; all subjects): no clinically significant changes; also recorded: no clinically meaningful changes | deaths (Safety assessment; all subjects): no deaths | serious TEAEs (Safety assessment; all subjects): no serious TEAEs | withdrawal from the study due to a TEAE (Safety assessment; all subjects): no TEAEs leading to withdrawal; also recorded: no subjects withdrew | number of TEAEs considered related to peficitinib (Safety assessment; all subjects (N = 24)): Four | Back pain (Safety assessment; mild impairment (n = 8)): 0 n (%) | Blood urine present (Safety assessment; mild impairment (n = 8)): 1 (12.5) n (%) | Diarrhea (Safety assessment; mild impairment (n = 8)): 1 (12.5) n (%) | Hypotension (Safety assessment; mild impairment (n = 8)): 0 n (%) | Nausea (Safety assessment; mild impairment (n = 8)): 0 n (%) | TEAEs, Overall (Safety assessment; mild impairment (n = 8)): 1 (12.5) ^b n (%) | Back pain (Safety assessment; moderate impairment (n = 8)): 0 n (%) | Blood urine present (Safety assessment; moderate impairment (n = 8)): 0 n (%) | Diarrhea (Safety assessment; moderate impairment (n = 8)): 0 n (%) | Hypotension (Safety assessment; moderate impairment (n = 8)): 1 (12.5) n (%) | Nausea (Safety assessment; moderate impairment (n = 8)): 0 n (%) | TEAEs, Overall (Safety assessment; moderate impairment (n = 8)): 1 (12.5) n (%) | tolerability (Safety assessment): well tolerated | tolerability (Safety assessment; listed as peficitinib): generally well tolerated | Back pain (Safety assessment; normal function (n = 8)): 1 (12.5) n (%) | Blood urine present (Safety assessment; normal function (n = 8)): 0 n (%) | Diarrhea (Safety assessment; normal function (n = 8)): 0 n (%) | Hypotension (Safety assessment; normal function (n = 8)): 0 n (%) | Nausea (Safety assessment; normal function (n = 8)): 1 (12.5) n (%) | TEAEs, Overall (Safety assessment; normal function (n = 8), single oral 150 mg): 1 (12.5) ^a n (%) | Back pain (Safety assessment; total (N = 24)): 1 (4.2) n (%) | Blood urine present (Safety assessment; total (N = 24)): 1 (4.2) n (%) | Diarrhea (Safety assessment; total (N = 24)): 1 (4.2) n (%) | Hypotension (Safety assessment; total (N = 24)): 1 (4.2) n (%) | Nausea (Safety assessment; total (N = 24)): 1 (4.2) n (%) | efficacy and tolerability in RA patients (rheumatoid arthritis): effective and well tolerated

CC(C)c1nc(N(C)S(C)(=O)=O)nc(-c2ccc(F)cc2)c1/C=C/[C@@H](O)C[C@@H](O)CC(=O)O [rosuvastatin, reference compound]
changes in the PK profile during coadministration [3]: did not demonstrate any clinically significant changes
